In ChEMBL document CHEMBL1124609, “Synthesis and anticonvulsant properties of 2,3,3a,4-tetrahydro-1H-pyrrolo[1,2-a]benzimidazol-1-ones” (J Med Chem, 1989):

Experiments:
Rattus norvegicus [1] = organism: Rattus norvegicus; experiment: Anticonvulsant activity against maximal electroshock seizures(MES) in rats; assay type: functional
Summary of the method: (§1)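 Adult male Wistar rats (200-250 g), groups of 10, dosed ip in 80% DMSO/20% distilled water. 60 min later a 50-mA, 60-Hz alternating current was given through ear electrodes for 0.2 s. Protection was absence of tonic hind limb extension. ED50 (±95% confidence limits) by Litchfield and Wilcoxon.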

Mus musculus [2] = organism: Mus musculus; experiment: Anticonvulsant activity against audiogenic seizures in DBA/2 mice; assay type: functional
Summary of the method: (§2)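 DBA/2 mice of either sex (6-12 g, 21-25 days old), dosed ip in 80% DMSO/20% distilled water. 45 min later exposed to a mixed-frequency 109-dB sound for up to 60 s. Latency to and incidence of wild running, clonus, tonus and respiratory arrest were scored. ED50 (±95% confidence limits) by Litchfield and Wilcoxon.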

[3] = Relative lipophilicity; assay type: physicochemical; conditions: reversed-phase TLC, acetone/water 2:1
Summary of the method: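 Reversed-phase TLC on silanized silica gel plates dried 1 h at 105 °C, with acetone/water 2:1 v/v as mobile phase. Compounds were applied from chloroform solution (3 mg/mL). Rf is the mean of five runs with different plate positions, and RM = log[(1/Rf) - 1].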

Rattus norvegicus [4] = organism: Rattus norvegicus; experiment: Compound was tested for its activity against tonic hind limb extension in MES test in rats; Completely antagonized; assay type: functional, Hindlimb; summary of the method: as §1
Mus musculus [5] = organism: Mus musculus; experiment: Compound was tested for its activity against clonic seizures phase in […] mice; Completely protected; assay type: functional; summary of the method: as §2

Row | RM [3] | Compound | ED50 (Rattus norvegicus [1]) [µmol/kg] | ED50 (Mus musculus [2]) [µmol/kg] | Activity (Rattus norvegicus [4]) [µM/kg] | Activity (Mus musculus [5]) [µM/kg]
1 | -0.007 | O=C1CCC2(c3ccccc3)Nc3cc(Cl)ccc3N12 (centres undefined) | 126 | 95.9 | – | –
2 | 0.019 | O=C1CCC2(c3ccc(F)cc3)Nc3cc(Cl)ccc3N12 (centres undefined) | 105 | 87.3 | – | –
3 | -0.033 | O=C1CCC2(c3ccc(Cl)cc3)Nc3ccccc3N12 (centres undefined) | 234 | 166 | – | –
4 | -0.341 | CC12CCC(=O)N1c1ccccc1N2 (centres undefined) | 35.5 | 26.3 | 200 | 100
5 | -0.131 | O=C1CCC2(c3ccccc3)Nc3ccccc3N12 (centres undefined) | 200 | 161 | – | –
6 | 0.068 | O=C1CCC2(c3ccc(Cl)cc3)Nc3cc(Cl)ccc3N12 (centres undefined) | 281 | 143 | – | –
7 | -0.084 | O=C1CCC2(c3ccc(F)cc3)Nc3ccccc3N12 (centres undefined) | 575 | 356 | – | –
8 | -0.005 | O=C1CCC2(c3ccccc3)Nc3ccc(Cl)cc3N12 (centres undefined) | 271 | 179 | – | –

The next lines start with the compound.

Row | Compound | RM [3] | ED50 (Rattus norvegicus [1]) [µmol/kg] | ED50 (Mus musculus [2]) [µmol/kg] | Activity (Rattus norvegicus [4]) [µM/kg] | Activity (Mus musculus [5]) [µM/kg]
9 | O=C1CCC2(c3ccc(Cl)cc3)Nc3ccc(Cl)cc3N12 (centres undefined) | 0.073 | 501 | 347 | – | –
10 | Cc1ccc2c(c1)N1C(=O)CCC1(C)N2 (centres undefined) | -0.279 | 197 | 122 | – | –
11 | O=C1CCC2(c3ccc(F)cc3)Nc3ccc(Cl)cc3N12 (centres undefined) | 0.028 | 198 | 178 | – | –
12 | Cc1ccc2c(c1)NC1(C)CCC(=O)N21 (centres undefined) | -0.284 | 141 | 97.7 | – | –
13 | CC12CCC(=O)N1c1ccc(Cl)cc1N2 (centres undefined) | -0.167 | 88.2 | 79.4 | – | –
14 | CC12CCC(=O)N1c1ccc([N+](=O)[O-])cc1N2 (centres undefined) | -0.187 | > 600 | > 600 | – | –
15 | CC12CCC(=O)N1c1cc([N+](=O)[O-])ccc1N2 (centres undefined) | -0.237 | > 600 | > 600 | – | –
16 | CC12CCC(=O)N1c1cc(Cl)ccc1N2 (centres undefined) | -0.162 | 234 | 148 | – | –
17 | O=C1NC(=O)C(c2ccccc2)(c2ccccc2)N1 [PHENYTOIN] | – | 55.5 | 19.8 | – | –
18 | CCCC(CCC)C(=O)O [VALPROIC ACID] | – | 1890 | 1230 | – | –
